Assay results: ChEMBL document CHEMBL4033780, “Lipidated Brartemicin Analogues Are Potent Th1-Stimulating Vaccine Adjuvants” (J Med Chem, 2018)
Substitutions are numbered along the chain they refer to. The source made the active and inactive calls. The calls are words filed in the database; no cut-off is given here.

Experiments:
[1] = molecular target: T1, C-type lectin domain family 4 member E (Mus musculus) (UniProt Q9R0Q8); experiment: Agonist activity at mouse mincle coupled with FcRgamma expressed in 2B4-NFAT-GFP reporter cells at higher concentration after 18 hrs by flow cytometric analysis; type: cell-based
T1 sequence (whole entry): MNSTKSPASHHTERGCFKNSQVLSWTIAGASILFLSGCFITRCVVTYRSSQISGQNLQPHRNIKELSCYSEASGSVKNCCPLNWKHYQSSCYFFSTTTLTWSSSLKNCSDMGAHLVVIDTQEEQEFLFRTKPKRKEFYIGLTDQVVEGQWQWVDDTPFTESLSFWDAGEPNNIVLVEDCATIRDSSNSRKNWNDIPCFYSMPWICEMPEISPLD
Outline: (§1)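 2B4 NFAT-GFP reporter cells expressing mouse or human Mincle plus FcRγ were placed on plates coated with ligand at 0.01, 0.1 or 1 nmol/well; cells expressing FcRγ only served as negative control. Ligand was coated from isopropanol, 0.05 mM, and solvent evaporated. After 18 h, cells were harvested, stained with propidium iodide and GFP read by flow cytometry. Mean of three experiments in duplicate (±SEM).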

BMDM [2] = experiment: Immunostimulatory activity in mincle-/- C57BL/6 mouse GM-CSF derived BMDM assessed as increase in IL-1beta release at […] after 24 hrs by sandwich ELISA method; type: functional, cell-based
Outline: (§2)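 Wild-type or Mincle−/− C57BL/6 bone marrow was cultured 8 days with GM-CSF 50 ng/mL in complete RPMI. Macrophages were detached with Acutase and seeded on ligand-coated plates (0.1 or 1 nmol/well); LPS 100 ng/mL was used as comparator. Supernatant was taken at 24 h and TNF, IL-6, IL-1β and MIP-2 measured by sandwich ELISA. Representative of three experiments in triplicate (±SD).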

[3] = molecular target: T2, C-type lectin domain family 4 member E (Homo sapiens) (UniProt Q9ULY5); experiment: Agonist activity at human mincle coupled with FcRgamma expressed in 2B4-NFAT-GFP reporter cells at higher concentration after 18 hrs by flow cytometric analysis; type: cell-based; outline: as §1
T2 sequence (whole entry): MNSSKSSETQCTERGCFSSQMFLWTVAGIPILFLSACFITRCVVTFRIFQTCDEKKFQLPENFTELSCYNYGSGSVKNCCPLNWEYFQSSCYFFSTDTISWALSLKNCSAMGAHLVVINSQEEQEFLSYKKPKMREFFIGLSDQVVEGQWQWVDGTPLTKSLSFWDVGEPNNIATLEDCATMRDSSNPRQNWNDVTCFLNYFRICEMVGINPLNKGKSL

BMDM [4] = experiment: Immunostimulatory activity in mincle-/- C57BL/6 mouse GM-CSF derived BMDM assessed as increase in IL-6 release at […] after 24 hrs by sandwich ELISA method; type: functional, cell-based; outline: as §2
[5] = molecular target: T1, C-type lectin domain family 4 member E (Mus musculus); experiment: Agonist activity at mincle in wild type C57BL/6 mouse GM-CSF derived BMDM assessed as increase in IL-6 release at 0.1 to 1 nmol after 24 hrs by sandwich ELISA; outline: as §2
[6] = molecular target: T1, C-type lectin domain family 4 member E (Mus musculus); experiment: Agonist activity at mincle in wild type C57BL/6 mouse GM-CSF derived BMDM assessed as increase in IL-1beta release at 0.1 to 1 nmol after 24 hrs by sandwich ELISA; outline: as §2
[7] = molecular target: T2, C-type lectin domain family 4 member E (Homo sapiens); experiment: Binding affinity to recombinant human mincle extracellular domain fused with human IgG Fc expressed in HEK293T cells at 0.1 nmol by ELISA; type: cell-based; conditions: HEK-293T
[8] = Toxicity in Atlantic horseshoe crab blood limulus amebocyte lysate by chromogenic endotoxin test; conditions: limulus polyphemus
Outline: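 Endotoxin was measured by chromogenic Limulus amebocyte lysate assay at a sensitivity of ≤0.1 EU/mL.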

[9] = molecular target: T1, C-type lectin domain family 4 member E (Mus musculus); experiment: Binding affinity to recombinant mouse mincle extracellular domain fused with human IgG Fc expressed in HEK293T cells at 0.1 nmol by ELISA; type: cell-based; conditions: HEK-293T
BMDM [10] = experiment: Immunostimulatory activity in mincle-/- C57BL/6 mouse GM-CSF derived BMDM assessed as increase in TNF release at […] after 24 hrs by sandwich ELISA method; type: functional, cell-based; outline: as §2
BMDM [11] = experiment: Immunostimulatory activity in mincle-/- C57BL/6 mouse GM-CSF derived BMDM assessed as increase in MIP2 release at […] after 24 hrs by sandwich ELISA method; type: functional, cell-based; outline: as §2
[12] = molecular target: T1, C-type lectin domain family 4 member E (Mus musculus); experiment: Agonist activity at mincle in wild type C57BL/6 mouse GM-CSF derived BMDM assessed as increase in MIP2 release at 0.1 to 1 nmol after 24 hrs by sandwich ELISA; outline: as §2
[13] = molecular target: T1, C-type lectin domain family 4 member E (Mus musculus); experiment: Agonist activity at mincle in wild type C57BL/6 mouse GM-CSF derived BMDM assessed as increase in TNF release at 0.1 to 1 nmol after 24 hrs by sandwich ELISA; outline: as §2
[14] = tested on: T3, C-type lectin domain family 4 member E (Homo sapiens), Q9ULY5 [R183A]; experiment: Agonist activity at human mincle R183A mutant expressed in NFAT-GFP reporter cells up to 3000 pmol after 18 hrs by flow cytometric analysis; type: cell-based
T3 sequence (whole entry): T2 sequence (whole entry) with R183A
Outline: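 The hMincle R183A mutant, made by site-directed mutagenesis, was retrovirally introduced into 2B4 NFAT-GFP cells expressing FcRγ only. Cells were stimulated on plates coated with increasing ligand amounts for 18 h, and NFAT-GFP was read by flow cytometry. Mean of two independent experiments in duplicate (±SEM).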

[15] = molecular target: T1, C-type lectin domain family 4 member E (Mus musculus); experiment: Agonist activity at mouse mincle coupled with FcRgamma expressed in 2B4-NFAT-GFP reporter cells up to 1 nmol after 18 hrs by flow cytometric analysis; type: cell-based; outline: as §1
[16] = molecular target: T2, C-type lectin domain family 4 member E (Homo sapiens); experiment: Agonist activity at human mincle coupled with FcRgamma expressed in 2B4-NFAT-GFP reporter cells up to 1 nmol after 18 hrs by flow cytometric analysis; type: cell-based; outline: as §1
Mus musculus [17] = organism: Mus musculus; experiment: Adjuvant activity in immunized C57BL/6 mouse assessed as increase in OVA-specific IgG production in serum at 0.3 umol treated with ovalbumin for 7 days followed by stimulation with OVA for 7 days and restimulation with OVA measured 24 to 48 hrs post OVA challenge; type: functional
Outline: (§3)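 Sera were taken on days 0, 7 and 14 from C57BL/6 mice sensitized s.c. with emulsion containing OVA 200 μg ± adjuvant 0.3 μmol and footpad-challenged with OVA on day 7. OVA-specific IgG, IgG1, IgG2b and IgG2c were measured by ELISA with HRP-coupled anti-mouse secondaries. EC50 was taken from absorbance at 450 nm plotted against log serum concentration.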

Mus musculus [18] = organism: Mus musculus; experiment: Adjuvant activity in immunized C57BL/6 mouse assessed as increase in antigen specific IFNgamma production in spelnocytes at 0.3 umol treated with ovalbumin for 7 days followed by stimulation with OVA for 7 days and restimulation with OVA measured 24 to 48 hrs post OVA challenge; type: functional, cell-based
Outline: (§4)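 C57BL/6 mice (8–12 wk) given s.c. oil-in-water emulsion (mineral oil/Tween-80/PBS 9:1:90) holding OVA 200 μg ± adjuvant 0.3 μmol; controls were OVA alone or no OVA. Footpad challenge with OVA 100 μg on day 7, spleens taken day 14. Splenocytes restimulated with OVA 10, 30 or 100 μg/mL. Cell number read at 450 nm after 3 h with a count reagent; IFN-γ and IL-17 measured by ELISA.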

Mus musculus [19] = organism: Mus musculus; experiment: Adjuvant activity in immunized C57BL/6 mouse assessed as increase in OVA-specific IgG2b production in serum at 0.3 umol treated with ovalbumin for 7 days followed by stimulation with OVA for 7 days and restimulation with OVA measured 24 to 48 hrs post OVA challenge; type: functional
Mus musculus [20] = organism: Mus musculus; experiment: Adjuvant activity in immunized C57BL/6 mouse assessed as footpad swelling at 0.3 umol treated with ovalbumin for 7 days followed by stimulation with OVA for 7 days measured 24 to 48 hrs post OVA challenge; type: functional
Mus musculus [21] = organism: Mus musculus; experiment: Adjuvant activity in immunized C57BL/6 mouse assessed as increase in OVA-specific IgG2c production in serum at 0.3 umol treated with ovalbumin for 7 days followed by stimulation with OVA for 7 days and restimulation with OVA measured 24 to 48 hrs post OVA challenge relative to control; type: functional
Mus musculus [22] = organism: Mus musculus; experiment: Adjuvant activity in immunized C57BL/6 mouse assessed as increase in OVA-specific IgG1 production in serum at 0.3 umol treated with ovalbumin for 7 days followed by stimulation with OVA for 7 days and restimulation with OVA measured 24 to 48 hrs post OVA challenge relative to control; type: functional; outline: as §3
Mus musculus [23] = organism: Mus musculus; experiment: Adjuvant activity in immunized C57BL/6 mouse assessed as increase in IL-17 production in spelnocytes at 0.3 umol treated with ovalbumin for 7 days followed by stimulation with OVA for 7 days and restimulation with OVA measured 24 to 48 hrs post OVA challenge; type: functional, cell-based; outline: as §4

SMILES	Activity [5]	Activity [6]	Activity [7]	Activity [9]	Activity [12]	Activity [13]	Activity [15]	Activity [16]	Activity (BMDM [2])	Activity (BMDM [4])	Activity [8]	Activity (BMDM [10])	Activity (BMDM [11])	further results
CCCCOc1ccc(C(=O)OC[C@H]2O[C@H](O[C@H]3O[C@H](COC(=O)c4ccc(OCCCC)cc4O)[C@@H](O)[C@H](O)[C@H]3O)[C@H](O)[C@@H](O)[C@@H]2O)c(O)c1	inactive	inactive	inactive	inactive	Active	inactive	–	–	inactive	inactive	<= 0.1 EU/ml	inactive	inactive	Activity [1]: Active; Activity [3]: Active
CCCCCCCOc1ccc(C(=O)OC[C@H]2O[C@H](O[C@H]3O[C@H](COC(=O)c4ccc(OCCCCCCC)cc4)[C@@H](O)[C@H](O)[C@H]3O)[C@H](O)[C@@H](O)[C@@H]2O)cc1	Active	Active	Active	Active	Active	Active	Active	Active	inactive	inactive	<= 0.1 EU/ml	inactive	inactive	–
CCCCCCCOc1ccc(C(=O)OC[C@H]2O[C@H](O[C@H]3O[C@H](COC(=O)c4ccc(OCCCCCCC)cc4O)[C@@H](O)[C@H](O)[C@H]3O)[C@H](O)[C@@H](O)[C@@H]2O)c(O)c1	Active	Active	Active	Active	Active	Active	Active	Active	inactive	inactive	<= 0.1 EU/ml	inactive	inactive	–

More lines, main results first:

Activity [5]	Activity [6]	Activity [7]	Activity [9]	Activity [12]	Activity [13]	Activity [15]	Activity [16]	SMILES	Activity (BMDM [2])	Activity (BMDM [4])	Activity [8]	Activity (BMDM [10])	Activity (BMDM [11])	further results
Active	Active	–	–	Active	Active	–	–	CCCCCCCCCCCCCCCCCCCCCCCCCC(O)C(CCCCCCCCCCC1CC1CCCCCCCCCCCCCCCCCC)C(=O)OC[C@H]1O[C@H](O[C@H]2O[C@H](COC(=O)C(CCCCCCCCCCCCCCCCCCCCCCCC)C(O)CCCCCCCCCCCC3CC3CCCCCCCCCCCCCCCCCC)[C@@H](O)[C@H](O)[C@H]2O)[C@H](O)[C@@H](O)[C@@H]1O (stereo not given in full)	–	–	–	–	–	Activity [14]: Active
Active	Active	–	–	Active	Active	–	–	CCCCCCCCCCCCCCCCCCCCCC(=O)OC[C@H]1O[C@H](O[C@H]2O[C@H](COC(=O)CCCCCCCCCCCCCCCCCCCCC)[C@@H](O)[C@H](O)[C@H]2O)[C@H](O)[C@@H](O)[C@@H]1O	–	–	–	–	–	Activity (Mus musculus [17]): Active; Activity (Mus musculus [18]): inactive; Activity (Mus musculus [19]): Active; Activity (Mus musculus [20]): inactive; Activity (Mus musculus [21]): Active; Activity (Mus musculus [22]): Active; Activity (Mus musculus [23]): inactive
